Data as given in article PMC10762718 (RSC Advances, 2024).

How the values were obtained:
Assay type in all cases: cell-based
[1] = system: MDA-MB-231 (human breast cancer) cells; test: MTT cell viability assay, MDA-MB-231; details: for inhibition at 25 µM: MDA-MB-231
Outline: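 MDA-MB-231 cells were grown as a monolayer in DMEM with 10% heat-inactivated FBS and 1% penicillin-streptomycin at 37 °C in humidified CO2, subcultured every third day with trypsin-EDTA, and used before passage 8. Cells were exposed 72 h to 10, 25 and 50 μM. Medium was removed, MTT added for 3 h at 37 °C, formazan dissolved in DMSO and read at 595 nm. Viability is relative to untreated control, triplicates, ±SD. IC50 comes from the viability-versus-concentration plot.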

[2] = system: MCF-7 breast cancer cells; test: MTT cell viability assay, MCF-7; details: Homo sapiens; for inhibition at 25 µM: MCF7; for IC50: MCF7, 72 h, read-out: IC50 against MCF-7 breast cancer cells line
Outline: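 After medium removal, MTT was added for 3 h at 37 °C in CO2, formazan dissolved in DMSO and absorbance read at 595 nm. Viability is relative to untreated cells, triplicates, n = 3, ±SD. IC50 comes from plotting percent viability against concentration.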

MDA-MB-453 cells = test: MTT cell viability assay, MDA-MB-453; details: for IC50 against MDA-MB-453 cells: tested at 1, 10 and 25 μM
Outline: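 MDA-MB-453 (HER2-positive) cells were exposed to test compound at 1, 10 and 25 μM for 72 h. After medium removal, MTT was added for 3 h at 37 °C in CO2. Formazan was dissolved in DMSO and absorbance read at 595 nm. Percent viable cells are relative to untreated control cells.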

[3] = system: normal mammary epithelial MCF-10A cells; test: MTT cell viability assay, normal MCF-10A cells; details: tested at 25, 50 and 100 μM
Outline: (§1)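 Normal mammary epithelial MCF-10A cells were exposed to test compound at 25, 50 and 100 μM for 72 h. Cells were then given MTT after medium removal, 3 h at 37 °C in CO2. Formazan was dissolved in DMSO and absorbance read at 595 nm. Viability is expressed as percent of untreated control cells.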

[4] = MTT cell viability assay, normal MCF-10A cells; details: human, MCF-10A normal mammary epithelial cells
Outline: as §1

[5] = MDA-MB-231, 72 h, read-out: Cell viability (%) ±SD
[6] = MCF7, read-out: Cell viability (%) ±SD
[7] = Homo sapiens, MDA-MB-453, read-out: Cell viability (%) ±SD

Row | SMILES | inhibition at 25 µM [1] | viability at 10 µM [1, 5] | viability at 25 µM [1, 5] | viability at 50 µM [1, 5] | inhibition at 25 µM [2] | IC50 [2] | viability at 1 µM [2, 6] | viability at 10 µM [2, 6] | viability at 25 µM [2, 6] | viability at 1 µM (MDA-MB-453 cells; [7]) | viability at 10 µM (MDA-MB-453 cells; [7]) | viability at 25 µM (MDA-MB-453 cells; [7]) | IC50 against MDA-MB-453 cells (MDA-MB-453 cells) | growth inhibitory activity against normal breast epithelial cell (MCF-10A) [3] | viability at 72 h, 25 µM [4] | viability at 72 h, 50 µM [4] | viability at 72 h, 100 µM [4] | further results
1 | CC(=O)OC[C@@H]1O[C@H](n2cc(Cn3ccc4nc(-c5ccc(C(F)(F)F)cc5)cc(=O)n43)nn2)[C@@H](OC(C)=O)[C@H](OC(C)=O)[C@@H]1OC(C)=O (stereo in doubt) [Compound 36, (2S,3R,4R,5S,6S)-2-(Acetoxymethyl)-6-(4-((7-oxo-5-(4-(trifluoromethyl)phenyl)pyrazolo[1,5-a]pyrimidin-1(7H)-yl)methyl)-1H-1,2,3-triazol-1-yl)tetrahydro-2H-pyran-3,4,5-triyl triacetate] | ~50% | 70.4 ± 5.36% | 46.1 ± 3.32% | 41.2 ± 1.26% | ~50% | 4.93 µM | 52.3 ± 3.1% | 32.4 ± 0.9% | 28.1 ± 4.4% | 91.5 ± 4.6% | 82.9 ± 1.2% | 63.8 ± 1.7% | did not reach up to IC50 value | none of these compounds did have any growth inhibitory activity | 88.6 ± 1.5% | 86.1 ± 2.8% | 84.2 ± 3% | 
2 | COc1ccc(-c2cc(=O)n3c(ccn3Cc3cn([C@H]4O[C@H](COC(C)=O)[C@@H](OC(C)=O)[C@H](OC(C)=O)[C@@H]4OC(C)=O)nn3)n2)cc1 [Compound 41, (2R,3R,4S,5S,6S)-2-(Acetoxymethyl)-6-(4-((5-(4-methoxyphenyl)-7-oxopyrazolo[1,5-a]pyrimidin-1(7H)-yl)methyl)-1H-1,2,3-triazol-1-yl)tetrahydro-2H-pyran-3,4,5-triyl triacetate] | ~50% | 66.7 ± 8.21% | 54.3 ± 6.12% | 44.2 ± 4.11% | ~50% | 21.8 µM | 72.8 ± 4.2% | 58.2 ± 3.8% | 48.1 ± 3.5% | 96.4 ± 4.8% | 77.4 ± 5.4% | 95.1 ± 35.7% | did not reach up to IC50 value | none of these compounds did have any growth inhibitory activity | 89.8 ± 2.8% | 84.2 ± 5.8% | 83 ± 1.5% | 
3 | COCCn1c2c([n+](Cc3cnccn3)c1C)C(=O)c1ccccc1C2=O [YM155, reference compound] |  |  |  |  |  |  |  |  |  |  |  |  |  |  |  |  |  | viability at 0.02 µM [1, 5]: 23.4 ± 3.13%; viability at 0.02 µM [2, 6]: 31.2 ± 1.7%; viability at 0.02 µM (MDA-MB-453 cells; [7]): 36.2 ± 1.5%; viability at 72 h, 0.02 µM [4]: 39.2 ± 1.6%
4 | CC(=O)OC[C@@H]1O[C@H](n2cc(Cn3ccc4nc(-c5ccc6c(c5)OCO6)cc(=O)n43)nn2)[C@@H](OC(C)=O)[C@H](OC(C)=O)[C@H]1OC(C)=O (stereo in doubt) [Compound 30, (2S,3S,4R,5S,6S)-2-(Acetoxymethyl)-6-(4-((5-(benzo[d][1,3]dioxol-5-yl)-7-oxopyrazolo[1,5-a]pyrimidin-1(7H)-yl)methyl)-1H-1,2,3-triazol-1-yl)tetrahydro-2H-pyran-3,4,5-triyl triacetate] | ~50% | 86.6 ± 3.36% | 55.2 ± 7.06% | 42.8 ± 5.04% | ~50% | 18.5 µM | 78.2 ± 2.6% | 57.7 ± 2.4% | 42.3 ± 7.6% | 99.2 ± 8.1% | 74.8 ± 1.5% | 61.4 ± 3.2% | did not reach up to IC50 value | none of these compounds did have any growth inhibitory activity | 86.8 ± 5.3% | 84.8 ± 3% | 78.5 ± 3.4% | 
5 | COc1ccc(-c2cc(=O)n3c(ccn3Cc3cn([C@H]4O[C@@H](COC(C)=O)[C@@H](OC(C)=O)[C@@H](OC(C)=O)[C@@H]4OC(C)=O)nn3)n2)cc1 (stereo in doubt) [Compound 32, (2S,3R,4R,5S,6S)-2-(Acetoxymethyl)-6-(4-((5-(4-methoxyphenyl)-7-oxopyrazolo[1,5-a]pyrimidin-1(7H)-yl)methyl)-1H-1,2,3-triazol-1-yl)tetrahydro-2H-pyran-3,4,5-triyl triacetate] |  | 92.5 ± 9.39% | 86.2 ± 8.63% | 72.5 ± 6.24% |  |  |  |  |  |  |  |  |  |  |  |  |  | 
6 | CC(=O)OC[C@@H]1O[C@H](n2cc(Cn3ccc4nc(-c5ccc(C(F)(F)F)cc5)cc(=O)n43)nn2)[C@@H](OC(C)=O)[C@H](OC(C)=O)[C@H]1OC(C)=O (stereo in doubt) [Compound 27, (2S,3S,4R,5S,6S)-2-(Acetoxymethyl)-6-(4-((7-oxo-5-(4-(trifluoromethyl)phenyl)pyrazolo[1,5-a]pyrimidin-1(7H)-yl)methyl)-1H-1,2,3-triazol-1-yl)tetrahydro-2H-pyran-3,4,5-triyl triacetate] |  | 93.2 ± 8.51% | 89.8 ± 8.75% | 74.8 ± 7.02% |  |  |  |  |  |  |  |  |  |  |  |  |  | 
7 | CC(=O)OC[C@H]1O[C@H](n2cc(Cn3ccc4nc(-c5ccc(C(C)C)cc5)cc(=O)n43)nn2)[C@@H](OC(C)=O)[C@@H](OC(C)=O)[C@@H]1OC(C)=O [Compound 46, (2R,3R,4S,5S,6S)-2-(Acetoxymethyl)-6-(4-((5-(4-isopropylphenyl)-7-oxopyrazolo[1,5-a]pyrimidin-1(7H)-yl)methyl)-1H-1,2,3-triazol-1-yl)tetrahydro-2H-pyran-3,4,5-triyl triacetate] |  | 80.6 ± 4.7% | 75.5 ± 4.44% | 83.5 ± 7.27% |  |  |  |  |  |  |  |  |  |  |  |  |  | 
8 | CC(=O)OC[C@H]1O[C@H](n2cc(Cn3ccc4nc(-c5ccc(Cl)cc5)cc(=O)n43)nn2)[C@@H](OC(C)=O)[C@@H](OC(C)=O)[C@@H]1OC(C)=O [Compound 43, (2R,3R,4S,5S,6S)-2-(Acetoxymethyl)-6-(4-((5-(4-chlorophenyl)-7-oxopyrazolo[1,5-a]pyrimidin-1(7H)-yl)methyl)-1H-1,2,3-triazol-1-yl)tetrahydro-2H-pyran-3,4,5-triyl triacetate] |  | 99.5 ± 10.2% | 95.2 ± 10.6% | 71.4 ± 10.5% |  |  |  |  |  |  |  |  |  |  |  |  |  | 
9 | CC(=O)OC[C@@H]1O[C@H](n2cc(Cn3ccc4nc(-c5ccc(F)cc5)cc(=O)n43)nn2)[C@@H](OC(C)=O)[C@H](OC(C)=O)[C@H]1OC(C)=O (stereo in doubt) [Compound 26, (2S,3S,4R,5S,6S)-2-(Acetoxymethyl)-6-(4-((5-(4-fluorophenyl)-7-oxopyrazolo[1,5-a]pyrimidin-1(7H)-yl)methyl)-1H-1,2,3-triazol-1-yl)tetrahydro-2H-pyran-3,4,5-triyl triacetate] | ~50% | 76.6 ± 9.76% | 60 ± 8.47% | 54.6 ± 5.61% | ~50% | 26.6 µM | 80 ± 4.5% | 65.8 ± 1.8% | 52.8 ± 3% | 87.8 ± 3.2% | 84.2 ± 11.5% | 66.3 ± 5.8% | did not reach up to IC50 value | none of these compounds did have any growth inhibitory activity | 87.8 ± 2.8% | 85.6 ± 0.7% | 82 ± 1.5% | 
10 | COc1ccc(-c2cc(=O)n3c(ccn3Cc3cn([C@H]4O[C@@H](COC(C)=O)[C@H](OC(C)=O)[C@@H](OC(C)=O)[C@@H]4OC(C)=O)nn3)n2)cc1 (stereo in doubt) [Compound 23, (2S,3S,4R,5S,6S)-2-(Acetoxymethyl)-6-(4-((5-(4-methoxyphenyl)-7-oxopyrazolo[1,5-a]pyrimidin-1(7H)-yl)methyl)-1H-1,2,3-triazol-1-yl)tetrahydro-2H-pyran-3,4,5-triyl triacetate] | ~50% | 65.1 ± 8.53% | 49 ± 9.19% | 34.3 ± 5.29% | ~50% | 9.24 µM | 66.7 ± 1.18% | 40.3 ± 3.6% | 31.7 ± 4% | 80.6 ± 8% | 88.4 ± 5.4% | 77.1 ± 5.7% | did not reach up to IC50 value | none of these compounds did have any growth inhibitory activity | 88.6 ± 1.5% | 86.3 ± 2.9% | 84.2 ± 3% | 
